697 NFkB inh – inhibitors of PMA/ionomycin-induced NF-kB reporter, 697 cells, primary screen, B-cell NF-kB inhibitor project, cell-based, luminescence, uHTS | 697 B-cell NF-kB luciferase reporter, 16 h | inhibition, % at 4 µM | AID 435022, 2010 | hit rate 0.33% among 330,000; in the data active = inhibition above about 35%
CHOP UPR activ – activators of apoptotic CHOP UPR arm, primary screen, cell-based, CHO-CHOP luciferase reporter, luminescence, uHTS | UPR activation; percent of tunicamycin response over DMSO baseline | activation, % at 10 µM | hit rate 0.34% among 330,000;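 active = at 10 µM dose, activation of 40% or more, normalized to positive control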;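 also: 100% = tunicamycin at 10 µg/mL and 0% = DMSO alone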
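Dosing – one dose, 10 µM in 0.5% DMSO · System – CHO-CHOP cells, stable luciferase reporter of PERK-eIF2a-CHOP signalling · Input – 500 cells/well · Control set – tunicamycin 10 µg/mL final as positive, DMSO-only wells as negative · Timing – 6 h compound treatment, 37 °C · Measure – % activation vs tunicamycin · Technique – luminescence read with Steady-Glo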
CHOP inh – inhibitors of CHOP promoter induction, primary screen, cell-based, unfolded protein response, luciferase reporter. inhibition, % at 10 µM. CHO-K1 CHOP-promoter luciferase, tunicamycin-induced, 15-18 h. hit rate 3.8% among 220,000. AID 2732, 2010;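 active = compounds that reduced the stress-induced luciferase reporter signal by more than about 70% of percent inhibition, limit read from the data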;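 also: 0% = tunicamycin plus vehicle and 100% = wells without tunicamycin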
Jurkat NFkB inh – inhibitors of induced NF-kB luciferase reporter, primary screen, TCR NF-kB activation inhibitor project, cell-based, luminescence, uHTS. inhibition, % at 4 µM. hit rate 0.53% among 330,000. Jurkat, PMA/ionomycin-induced NF-kB luciferase reporter. AID 435003, 2010; in the data active = inhibition above about 50%
XBP1 UPR activ – activators of adaptive XBP1 UPR arm, primary screen, cell-based, CHO-XBP1 luciferase reporter, luminescence, uHTS; hit rate 0.33% among 330,000; IRE1-XBP1 UPR activation; percent of tunicamycin response, DMSO as zero; activation, % at 20 µM;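 active = versus positive control, 20 µM dose yields 30% or more activation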;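 also: 100% = tunicamycin at 10 µg/mL and 0% = DMSO only wells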
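Material: CHO cell line with stable XBP1 luciferase reporter; buffer or medium: F12 medium containing 10% fetal bovine serum; compound: single point, 20 µM final compound, 1% DMSO; incubation: 6 h treatment, 37 °C; measured by: glow luminescence from Steady-Glo reagent; evaluation: activation, % of tunicamycin; control set: tunicamycin high, DMSO low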
CHOP confirm – retest of CHOP induction inhibitors, confirmation, cell-based; CHO-CHOP promoter luciferase reporter, tunicamycin-induced, luminescence; shares compounds with CHOP inh; inhibition, % at 10 µM; hit rate 45% among 2,100;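 active = mean of three repeat readings of reporter signal inhibition above a set limit, cut at about 70% in these data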;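 also: 0% = tunicamycin plus vehicle and 100% = wells lacking tunicamycin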
Jurkat NFkB conf – PMA/ionomycin-induced NF-kB reporter inhibitors, Jurkat retest, confirmation, T-cell NF-kB inhibitor project, cell-based, luminescence, single concentration. shares compounds with Jurkat NFkB inh. Jurkat NF-kB luciferase, 16 h. inhibition, % at 4 µM. hit rate 27% among 2,700. AID 435020, 2010;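 active = inhibition reaching about 45% at 4 µM in either replicate, limit read from the data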;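 also: plate controls were PMA/ionomycin stimulated DMSO wells for no effect and unstimulated DMSO wells for full effect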
697 NFkB conf – PMA/ionomycin-induced NF-kB reporter inhibitors, 697 retest, confirmation, B-cell NF-kB inhibitor project, cell-based, luminescence, single concentration; shares compounds with 697 NFkB inh; 697 B-cell NF-kB luciferase, 16 h; inhibition, % at 4 µM; hit rate 35% among 2,000; in the data active = inhibition mostly above about 28%, no sharp cut-off; inactive = mostly below about 22%
UPR CHOP confirm – activators of apoptotic CHOP UPR arm, confirmation, cell-based, CHO-CHOP luciferase reporter, single concentration; shares compounds with CHOP UPR activ; CHO-CHOP cells, CHOP-luciferase reporter luminescence; percent of tunicamycin response, DMSO as zero; activation, % at 10 µM; hit rate 64% among 1,000; in the data active = activation above about 33%;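 also: 0% = DMSO wells and 100% = tunicamycin 10 µg/mL wells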
UPR XBP1 confirm – IRE1-XBP1 UPR arm activators, confirmation, cell-based, CHO-XBP1 luciferase reporter, luminescence, single concentration; hit rate 63% among 1,000; activation, % at 20 µM; shares compounds with XBP1 UPR activ;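 active = reporter signal at least 30% of the positive control's activation in two or more of four replicate wells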;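 also: plate controls were DMSO negative control for no effect and tunicamycin 10 µg/mL positive control for full effect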
* marks the source's active call; other numbers are inactive results; . = no result shown. The full list was thinned out, with hits kept by preference.

SMILES	697 NFkB inh	CHOP UPR activ	CHOP inh	Jurkat NFkB inh	XBP1 UPR activ	CHOP confirm	UPR XBP1 confirm	others
NC(=O)CSc1nc(C2CC2)nc2sc3c(c12)CCCC3	-225	5	-35	-189	13	.	.	Jurkat NFkB conf=-70
CC(C)(C)c1ccc(C(=O)Nc2ccc([N+](=O)[O-])cn2)cc1	-96	2	15	-182	-3	.	.	Jurkat NFkB conf=-113
COc1ccc(-c2cn3ccc4ccccc4c3n2)cc1	-334	0	24	-196	0	.	.	Jurkat NFkB conf=-93;697 NFkB conf=-227
Cc1cccc(NC(=O)CSc2nc(C)c(CC(=O)c3ccc(Br)cc3)c(C)c2C#N)c1C	16	28	103*	-6	48*	106*	98*
Cc1ccc(N/C=C/C(=O)c2cccs2)cc1	-261	-7	22	-158	-14	.	.	Jurkat NFkB conf=9;697 NFkB conf=-133
Cc1cccc(N2CCN(C(=S)Nc3ccc4nc(N5CCN(C)CC5)cc(C)c4c3)CC2C)c1 (configuration not stated)	6	8	106*	7	62*	-14	47*
COc1ccc(CCn2c(C3CCCCC3)nc3c(c(=O)c4ccccc4n3C)c2=O)cc1	-87	6	100*	36	34*	47	82*
O=[N+]([O-])c1ccc(/C=N/n2c(C3CCCCC3)n[nH]c2=S)cc1	-4	1	105*	4	34*	113*	3
CCC1(c2ccc(F)cc2)NC(=O)N(CC(=O)Nc2ccc(-c3nc4ccc(C)cc4s3)cc2)C1=O (configuration not stated)	-178	2	101*	-186	36*	74*	32*	Jurkat NFkB conf=-82
O=C(Nc1ccc2c(c1)Cc1ccccc1-2)c1ccccc1F	-323	3	.	-161	0	.	.	Jurkat NFkB conf=-139;697 NFkB conf=-202
Cc1ccc(Nc2nc(NCc3ccco3)c3ccccc3n2)cc1	-283	22	106*	-51	61*	115*	72*	697 NFkB conf=-253
Cc1ccc(C)c(NC(=O)/C(C#N)=C/c2cn(CC(=O)NCc3ccco3)c3ccccc23)c1	14	111*	106*	2	224*	58	16	UPR CHOP confirm=51*
O=C(O)CC1(CC(=O)NCc2ccc(Cl)cc2)CCCCC1	-2	0	.	-9	-2	.	.
CCCCCCCCCn1c2c(c(=N)c3c1CCC3)CCCC2	58*	72*	106*	97*	44*	0	44*	Jurkat NFkB conf=81*;697 NFkB conf=-13;UPR CHOP confirm=79*
Cc1cc(C)cc(NC(=O)/C(C#N)=C/c2cn(CC(=O)NCc3ccco3)c3ccccc23)c1	41*	276*	106*	2	152*	106*	295*	697 NFkB conf=-9;UPR CHOP confirm=44*
COC1CCCN(Cc2c(C(=O)N3CCN(C4CCCCC4)CC3)nc3ccccn23)C1 (configuration not stated)	-38	2	.	-27	-1	.	.
O=C(/C=C/Nc1ccc(F)cc1F)c1ccc(Br)cc1	-255	4	.	-167	-2	.	.	Jurkat NFkB conf=-30;697 NFkB conf=-62

Screening data as filed in PubChem.
